Assay results reported in ChEMBL document CHEMBL1135752, “Pyrazolopyrimidine-2,4-dione sulfonamides: novel and selective calcitonin inducers” (J Med Chem, 2002).

Experiments:
Phosphodiesterase 4 [1] = target: T1, Phosphodiesterase 4 (Homo sapiens, UniProt P27815+Q08499+Q07343+Q08493); assay: Percent Rolipram activity of a standard U937 cell phosphodiesterase 4 (PDE4) enzyme assay at 30 uM of compound; format: cell-based; settings: U-937
How it was run: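 U937 cell PDE4 enzyme assay with compound at 30 µM. Activity is scaled and reported as percent of rolipram activity.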

[2] = Increased transcription of human calcitonin luciferase reporter gene at 30 uM; format: functional
How it was run: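 Luciferase reporter gene under control of the human calcitonin gene/promoter, used to measure transcription activation. Compound tested at 30 µM. Read-out is the transcription activation ratio: luciferase activity with compound divided by luciferase activity in untreated control.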

[3] = Ability to increase Human calcitonin secretion; format: functional
How it was run: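 Calcitonin secretion assay with radioimmunoassay read-out, measuring the rise in cellular levels and secretion of human CT. Compound tested at 30 µM. Value is the ratio of secretion with compound to secretion in untreated control; average precision error reported as 10-33%.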

Phosphodiesterase 4 [4] = target: T1, Phosphodiesterase 4; assay: Inhibition of phosphodiesterase 4 (PDE4); format: protein assay

SMILES | Activity (Phosphodiesterase 4 [1]) [%] | CT-luci TAR [2] [T/C] | IC50 (Phosphodiesterase 4 [4]) [µM] | CTS increase [3]
CCCCn1c(=O)c2nn(S(=O)(=O)c3cccc(C(F)(F)F)c3)cc2n(CCCC)c1=O | 32 | 1.8 | – | 3.8
CCCCn1c(=O)c2nn(S(=O)(=O)c3cccc4cccnc34)cc2n(CCCC)c1=O | 59 | 2.2 | – | 3.8
CCCCn1c(=O)c2nn(S(=O)(=O)c3ccc4ccccc4c3)cc2n(CCCC)c1=O | 66 | 1.8 | – | 4.9
CCCCn1c(=O)c2nn(S(=O)(=O)Cc3ccccc3)cc2n(CCCC)c1=O | 65 | 1.5 | – | 2.6
CCCCn1c(=O)c2nn(S(=O)(=O)c3ccc(C(C)(C)C)cc3)cc2n(CCCC)c1=O | 37 | 2.3 | – | 4.5
CCCCn1c(=O)c2nn(S(=O)(=O)c3cc(Cl)c(Cl)s3)cc2n(CCCC)c1=O | 59 | 1.7 | – | 3.4
CCCCn1c(=O)c2cn(S(=O)(=O)c3cccc4cccnc34)nc2n(CCCC)c1=O | 96 | 2.9 | – | 4.8

The next lines start with results.

Activity (Phosphodiesterase 4 [1]) [%] | CT-luci TAR [2] [T/C] | IC50 (Phosphodiesterase 4 [4]) [µM] | SMILES | CTS increase [3]
16 | 3.2 | – | CCCCn1c(=O)c2cn(S(=O)(=O)c3cc(Cl)c(Cl)s3)nc2n(CCCC)c1=O | 3
57 | 2.6 | – | CCCCn1c(=O)c2cn(S(=O)(=O)c3ccc(C(C)(C)C)cc3)nc2n(CCCC)c1=O | 2.9
32 | 3.6 | – | CCCCn1c(=O)c2cn(S(=O)(=O)c3ccccc3C#N)nc2n(CCCC)c1=O | 3.4
60 | 2.1 | – | CCCCn1c(=O)c2nn(S(C)(=O)=O)cc2n(CCCC)c1=O | 0.9
100 | 2.1 | – | CCCCn1c(=O)c2c(ncn2CC(C)=O)n(CCCC)c1=O | 3.5
66 | 1.9 | 4.9 | CCCCn1c(=O)c2cn(S(=O)(=O)CCCCl)nc2n(CCCC)c1=O | 2.7
69 | 1.3 | 4.9 | CCCCn1c(=O)c2nn(S(=O)(=O)CCCCl)cc2n(CCCC)c1=O | 4.4
52 | 2 | – | CCCCn1c(=O)c2cn(S(=O)(=O)Cc3ccccc3)nc2n(CCCC)c1=O | 3.4
93 | 1.8 | – | CCCCn1c(=O)c2cn(S(C)(=O)=O)nc2n(CCCC)c1=O | 3.9
